MPTP inh: blocks calcium-induced mitochondrial swelling; isolated mouse mitochondria, Ca2+ swelling absorbance, 30 min; inhibition, % at 10 µM; 1.4% of 360,000 active;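 active = inhibition of 50% or more, scaled per plate between neutral and stimulator controls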
EBV gp42 block: blocks Epstein-Barr virus glycoprotein 42 binding. Q1HVG2. Fluorescence polarization binding assay, mP read-out. inhibition, % (tested at 21.74 µM). 0.42% of 220,000 active. AID 1085; in the data active = inhibition above about 50%
Target sequence (Q1HVG2 whole entry, looked up): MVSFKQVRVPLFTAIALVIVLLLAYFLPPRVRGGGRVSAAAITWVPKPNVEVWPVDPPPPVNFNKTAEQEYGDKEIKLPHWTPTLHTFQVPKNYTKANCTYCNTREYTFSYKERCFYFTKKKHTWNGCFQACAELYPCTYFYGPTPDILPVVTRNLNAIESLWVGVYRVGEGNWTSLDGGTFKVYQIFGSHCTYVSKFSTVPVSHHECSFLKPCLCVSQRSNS
WT yeast gro inh: growth inhibition of WT yeast, mitochondrial fusion screen | mitochondrial fusion phenotypic screen, WT strain | 2.1% of 190,000 active | inhibition, % at 10 µM; in the data active = inhibition above about 58%; tested in S. cerevisiae
CHOP inh: inhibitors of CHOP induction in ER stress response; CHO-K1 CHOP-promoter luciferase, tunicamycin-induced, 15-18 h; inhibition, % at 10 µM; 3.8% of 220,000 active;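 active = compounds that reduced the stress-induced luciferase reporter signal by more than about 70% of percent inhibition, limit read from the data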
GRIN3A LBD mod: modulators (binders) of human NR3A ligand-binding domain; NR3A LBD differential scanning fluorimetry, Tm shift; 0% = protein alone, 100% = glycine-bound protein; Tm shift relative to glycine control, % at 25 µM; 2.5% of 340,000 active; AID 1259313;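 active = melting temperature shift of at least 10% of the positive control shift, at one fixed dose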
TbMetRS inhib: Trypanosoma brucei MetRS inhibition. 0.4% of 360,000 active. inhibition, % at 11.9 µM. purified T. brucei MetRS, ATP depletion, Kinase-Glo luminescence;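 active = inhibition above a per-plate cutoff of the control wells' mean inhibition plus 3 SD, cut at about 5.5% in these data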
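Material: parasite MetRS enzyme / Replication: singlicate, one well per compound / Signal: luminescence of leftover ATP / Schedule: 2 h aminoacylation at 25 °C after 15 min preincubation / Medium: HEPES-MgCl2-KCl buffer plus DTT, spermine, BSA, pyrophosphatase / Doses: 11.9 µM single point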
Each line names hits and unclear results; the compound was inactive in the other large screens. This is a sample that favours compounds with a hit; in the whole collection about 6.4% have one here.

Cc1ccc2[nH]cc(C(=O)CCl)c2c1	GRIN3A LBD mod 38.0
O=C(Nc1ccc(Cl)cc1)Nc1ccon1	GRIN3A LBD mod 14 (no result: EBV gp42 block, WT yeast gro inh, CHOP inh)
Cc1ccc(C(=O)/C=C/C(=O)c2ccc(C)cc2)cc1	CHOP inh 106.2
CCCCOc1ccc(/C=C/C(=O)OCC(=O)NC(=O)NCC(C)C)cc1OCC	CHOP inh 72
O=C(CCCCn1c(=O)c2ccccc2n(Cc2ccccc2F)c1=O)NC1CCN(Cc2ccccc2)CC1	CHOP inh 79
O=C(O)c1ccccc1-c1ccccc1C(=O)Nc1ccc2c(c1)CCC2	none (no result: EBV gp42 block, WT yeast gro inh, CHOP inh)
O=S(=O)(Nc1ccc(-n2cccc2)cc1)c1ccc(Cl)c(Cl)c1	GRIN3A LBD mod 35 (no result: WT yeast gro inh)
C=CCNc1sc(C(=O)c2ccccc2)c(N)c1-c1nc2ccccc2s1	CHOP inh 81.8
COc1ccc(NC(=O)CCc2nc(-c3ccc(C)cc3)no2)cc1Cl	none
CN1C=CC=C/C1=C1\SC(=S)N(CC(=O)O)C1=O	none
CCOc1ccc(/C=N/n2c(COc3ccccc3)n[nH]c2=S)cc1OC	GRIN3A LBD mod 15 (no result: EBV gp42 block, WT yeast gro inh, CHOP inh)
Cc1ccc2nc(N3CCN(C)CC3)c(C#N)cc2c1	none
c1ccc(-c2nc(-c3ccncc3)no2)cc1	none
c1ccc(Cn2nnnc2C(c2cccs2)N2CCc3ccccc3C2)cc1 (stereo not given)	CHOP inh 76, GRIN3A LBD mod 16
C/C(=N\NC(=O)c1ccccc1C)c1cccc([N+](=O)[O-])c1	none
COc1cccc(OCc2cc(C(=O)NCc3ccc4c(c3)OCO4)no2)c1	none (no result: EBV gp42 block, WT yeast gro inh, CHOP inh)
CNC(=O)C1CCN(S(=O)(=O)c2c(C)noc2/C=C/c2ccc(C)cc2)CC1	GRIN3A LBD mod 79 (no result: EBV gp42 block, WT yeast gro inh, CHOP inh)
COc1ccc(C(=O)Nc2ccc3[nH]ccc3c2)cc1	GRIN3A LBD mod 30.7 (no result: EBV gp42 block, WT yeast gro inh, CHOP inh)
Cc1ccc(O)c(CNCCNCc2cc(C)ccc2O)c1	none (no result: EBV gp42 block, WT yeast gro inh, CHOP inh)
COc1ccc(S(=O)(=O)Nc2ccccc2C(=O)NCc2ccco2)cc1	none
O=C(CSc1nc2ccccc2[nH]1)Nc1nc(-c2cccc(Br)c2)cs1	WT yeast gro inh 88
COc1ccc(C(=O)/C=C/Sc2nc3ccccc3o2)cc1	CHOP inh 82 (no result: WT yeast gro inh)
COc1cc2c(cc1NC(=O)CSc1nc3cc(Cl)ccc3s1)oc1ccccc12	GRIN3A LBD mod 32.1
Cc1ccc2nc(-c3cccnc3)c(Nc3ccccc3C)n2c1	none
COc1ccc(NC(=O)c2ccc(Cl)c(S(=O)(=O)N3CCc4ccccc4C3)c2)cn1	WT yeast gro inh 58
Cc1oc(-c2ccc(Cl)cc2)nc1CN1CCCC(C(=O)NC2CC2)C1 (stereo not given)	none (no result: EBV gp42 block, WT yeast gro inh, CHOP inh)
COc1ccc(C)cc1-n1nnnc1SC/C(O)=C(\C#N)c1nc2ccccc2[nH]1	none
CCCC(O)(c1ccccc1)C(CN1CCOCC1)c1ccccc1 (stereo not given)	none (no result: EBV gp42 block, WT yeast gro inh, CHOP inh)
O=C(CSc1ncn[nH]1)NCc1ccccc1	WT yeast gro inh 89
Cc1cc(C)c2nc(SC(C)C(=O)NCC(=O)Nc3ccc(F)c(F)c3F)cc(C)c2c1 (stereo not given)	CHOP inh 91.5
CN(C)S(=O)(=O)c1cccc(NC(=O)COC(=O)c2cc(-c3cccc(Br)c3)nc3ccccc23)c1	GRIN3A LBD mod 22
O=C1COc2ccc(C(=O)COC(=O)c3ccco3)cc2N1	none (no result: WT yeast gro inh)
COc1cc2[nH]c(=S)n(NC(=O)c3ccccc3)c(=O)c2cc1OC	none
CC(=O)CSc1ncnc2sc3c(c12)CCCC3	none
O=C(Nc1cccc(Cl)c1)c1nc[nH]c1C(=O)NCCCNC(=O)c1[nH]cnc1C(=O)Nc1cccc(Cl)c1	GRIN3A LBD mod 23 (no result: EBV gp42 block, WT yeast gro inh, CHOP inh)
C=CCn1c(C)nc2ccccc2c1=O	none
C(=C\c1ccccc1)/CN1CCN(C(c2ccccc2)c2ccccc2)CC1	WT yeast gro inh 70

Compound activity as filed in PubChem.
